Drawing on ChEMBL document CHEMBL5030534, “Discovery of Novel Anti-Breast-Cancer Inhibitors by Synergistically Antagonizing Microtubule Polymerization and Aryl Hydrocarbon Receptor Expression” (J Med Chem, 2021), this text covers IC50 and Activity for 13 molecules.

The structures appear in SMILES notation. Calls of active or inactive are those of the source. No cut-off for these calls is given here. Bounds are passed on as bounds.

For test [1], the system named is MCF7. As to the kind of experiment: Antiproliferative activity against human MCF7 cells assessed as reduction in cell viability incubated for 48 hrs by MTT assay. The class given is functional, cell-based. The following applies: MCF7, 48 h. In outline:
(§1)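 Cells seeded at 5 × 10³ per well, incubated overnight, then exposed to a range of compound concentrations for 48 h. MTT added for 4 h, medium replaced with DMSO, absorbance read at 570 nm. MCF-7, L-O2 grown in DMEM; MCF-10A, MCF-7/ADR in RPMI 1640. Three independent runs.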
On the technique in general: Formazan colour is commonly taken as a measure of viable cells.

The nature of test [2]: Antiproliferative activity against human MCF7/ADR cells assessed as reduction in cell viability incubated for 48 hrs by MTT assay. The following applies: MCF7, 48 h. The class given is functional, cell-based. In outline: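 Cells seeded at 5 × 10³ per well, incubated overnight, then exposed to a range of compound concentrations for 48 h. MTT added for 4 h, medium replaced with DMSO, absorbance read at 570 nm. Three independent runs.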

The test system of a further test is MCF-10A. As to the kind of experiment: Antiproliferative activity against human MCF-10A cells assessed as reduction in cell viability incubated for 48 hrs by MTT assay. The class given is cell-based. The method in brief: as §1
The next test deals with L02. As to the kind of experiment: Antiproliferative activity against human L-O2 cells assessed as reduction in cell viability incubated for 48 hrs by MTT assay. The class given is cell-based. To be noted: L02, 48 h. In outline: as §1
The next test addresses Tubulin (Homo sapiens) (UniProt P68371+Q9H4B7+P0DPH7+P68366+Q13509+Q71U36+P04350+Q3ZCM7+P07437+P68363+Q9BQE3+Q6PEY2+Q13885+Q9BVA1+Q9BUF5). As to the kind of experiment: Induction of microtubule depolymerization in human MCF7 cells at 10 uM measured every 5 mins for 60 mins by spectrophotometric method. The class given is cell-based. In outline:
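Purified tubulin at 2 mg/mL in PEM buffer preincubated on ice with compound or DMSO. PEG added to a final 3 mg/mL, then polymerization followed at 37 °C by absorbance at 350 nm every 5 min for 60 min.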

Test [3] relates to MCF7. As to the kind of experiment: Antitumor activity against human MCF7 cells xenografted in BALB/c nude mouse assessed as decrease in tumor weight at 20 mg/kg, iv administered every 2 days for 21 days and measured every 2 days. To be noted: time 21 day. The arrangement: scale not given: the % may be the effect or the level left. The class given is functional. The method in brief: (§2)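 MCF-7 cells (6 × 10⁶) injected subcutaneously into right flank of BALB/c nude mice; after 7 days animals randomized, eight per group. Dosing iv every 2 days for 21 days, vehicle 10% DMSO/5% Tween 80/85% saline. Tumor size and body weight recorded every 2 days; tumors excised and weighed at sacrifice.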
For orientation: Xenograft models place foreign cells or tissue in a host animal.

Test [4] deals with MCF7. In words: Antitumor activity against human MCF7 cells xenografted in BALB/c nude mouse assessed as decrease in tumor weight at 10 mg/kg, iv administered every 2 days for 21 days and measured every 2 days. To be noted: time 21 day. The class given is functional. The arrangement: scale not given: the % may be the effect or the level left. In outline:
as §2

Consider `Cc1cc(N(C)c2ccc(N(C)C)cc2)c2ccccc2n1`, for which the IC50 with MCF7 [1] came to 943 nM; in test [2], 33 nM; in the test with MCF-10A, 49 nM; in the test on L02 it was 227 nM.

As to `Cc1cc(N(C)c2cnc3c(ccn3C)c2)c2ccccc2n1`, the IC50 with MCF7 [1] was 4.5 nM; in test [2] it was 6.1 nM; in the test on MCF-10A, 24 nM; in the test with L02, 10 nM.

In the case of `COc1ccc(/C=C\c2cc(OC)c(OC)c(OC)c2)cc1O` [COMBRETASTATIN A4], the half-maximal inhibitory concentration (IC50) with MCF7 [1] was 4.8 nM; with MCF-10A, 99 nM; in the test with L02 it was 10.3 nM. The outcome at Tubulin (Homo sapiens) was Active. In addition, the Activity with MCF7 [3] stood at 37.5%.

On to `COc1ccc(N(C)c2cc(C)nc3ccccc23)cc1OC`, for which the IC50 in the test on MCF7 [1] turned out to be 97 nM; in test [2], 29 nM; in the test with MCF-10A, 473 nM; in the test on L02, 2170 nM.

Turning to `Cc1nc(N(C)c2cnc3c(ccn3C)c2)c2ccccc2n1`, the concentration for half-maximal inhibition (IC50) in the test with MCF7 [1] came to 2.1 nM; in test [2], 2.1 nM; in the test on MCF-10A, 16 nM; in the test on L02 it was 7.3 nM.

Take `Cc1ccc(N(C)c2cc(C)nc3ccccc23)cc1`: the IC50 with MCF7 [1] was determined as 103 nM; in test [2], 54 nM; in the test on MCF-10A it was 184 nM; in the test on L02, 1530 nM.

On to `CCN(CC)c1ccc(N(C)c2cc(C)nc3ccccc23)cc1`, for which the IC50 with MCF7 [1] was determined as 25 nM; in test [2], 267 nM; in the test on MCF-10A it was 12 nM; with L02, 31 nM.

Take `Cc1cc(N(C)c2ccc3c(c2)OCO3)c2ccccc2n1`: the IC50 in the test with MCF7 [1] is 54 nM; in test [2], 46 nM; in the test on MCF-10A, 127 nM; in the test on L02 it was 2500 nM.

Regarding `COc1cc(N(C)c2cc(C)nc3ccccc23)cc(OC)c1OC`, the IC50 in the test on MCF7 [1] was above 1000 nM; in test [2], 912 nM; in the test on MCF-10A, above 1000 nM; in the test with L02 it was 4120 nM.

Consider `Cc1cc(N(C)c2ccc3c(c2)cc(C)n3C)c2ccccc2n1`, for which the IC50 in the test on MCF7 [1] came to 2.4 nM; in test [2], 2.2 nM; with MCF-10A it was 10 nM; in the test with L02, 7.3 nM.

Turning to `CC(=O)O[C@H]1C(=O)[C@@]2(C)[C@H]([C@H](OC(=O)c3ccccc3)[C@]3(O)C[C@H](OC(=O)[C@H](O)[C@@H](NC(=O)c4ccccc4)c4ccccc4)C(C)=C1C3(C)C)[C@]1(OC(C)=O)CO[C@@H]1C[C@@H]2O` [PACLITAXEL], the result on Tubulin (Homo sapiens) was inactive. Moreover, the Activity in the test with MCF7 [4] came to 84.2%.

With `Cc1cc(N(C)c2ccc(-c3ccccc3)cc2)c2ccccc2n1`, the IC50 is above 1000 nM in the test on MCF7 [1], 817 nM in test [2], above 1000 nM in the test with MCF-10A and 3450 nM in the test with L02.

For `Cc1cc(N(C)c2ccc(C(F)(F)F)cc2)c2ccccc2n1`, the IC50 in the test on MCF7 [1] was above 1000 nM; in test [2], 859 nM; in the test on MCF-10A, above 1000 nM; with L02, 3840 nM.

Broadly, the IC50 is the concentration that gives 50% inhibition.
